In ChEMBL document CHEMBL3232904, “Discovery of novel quinoline carboxylic acid series as DGAT1 inhibitors” (Bioorg Med Chem Lett, 2014):
In brackets after ≈: the same amount, converted by molar mass.

Tests used:
[1] = Drug degradation in human plasma at 25 degC after 12 hrs; type: ADME, cell-free; settings: read-out: Drug degradation
[2] = test system: Mus musculus; assay: Reduction of postprandial plasma triglyceride level in C57BL/6J mouse at 10 mg/kg, po administered 15 mins prior to corn oil bolus challenge measured after 2 hrs relative to vehicle-treated control; type: functional; parameters: scale not given: the % may be the effect or the level left
Procedure, shortened: (§1)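 Vehicle is 20% hydroxypropyl-β-cyclodextrin; compound or vehicle is given 15 min before time 0. Mice receive a 0.25 mL corn oil bolus at time 0. Terminal blood is taken by heart puncture at 120 min. Plasma TG is measured by an enzymatic colorimetric kit with absorbance read at 600 nm. Values are the mean ± SEM from eight studies, as % reduction versus vehicle.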

[3] = molecular target: T1, Diacylglycerol O-acyltransferase 2 (Homo sapiens, UniProt Q96PD7); assay: Inhibition of human DGAT2
T1 sequence (Q96PD7 whole entry): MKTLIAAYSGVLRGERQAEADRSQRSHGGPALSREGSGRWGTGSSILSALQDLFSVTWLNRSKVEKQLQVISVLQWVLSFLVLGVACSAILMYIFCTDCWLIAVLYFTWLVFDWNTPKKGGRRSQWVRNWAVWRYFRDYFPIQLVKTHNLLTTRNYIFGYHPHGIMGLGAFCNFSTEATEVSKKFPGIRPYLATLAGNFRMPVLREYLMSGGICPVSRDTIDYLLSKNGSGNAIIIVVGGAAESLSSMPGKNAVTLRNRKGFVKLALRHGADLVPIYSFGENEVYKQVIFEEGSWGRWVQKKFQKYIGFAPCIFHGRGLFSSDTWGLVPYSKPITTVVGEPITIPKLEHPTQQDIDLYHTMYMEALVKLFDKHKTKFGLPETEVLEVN

[4] = molecular target: T2, Sterol O-acyltransferase 2 (Homo sapiens, UniProt O75908); assay: Inhibition of human ACAT2
T2 sequence (O75908 whole entry): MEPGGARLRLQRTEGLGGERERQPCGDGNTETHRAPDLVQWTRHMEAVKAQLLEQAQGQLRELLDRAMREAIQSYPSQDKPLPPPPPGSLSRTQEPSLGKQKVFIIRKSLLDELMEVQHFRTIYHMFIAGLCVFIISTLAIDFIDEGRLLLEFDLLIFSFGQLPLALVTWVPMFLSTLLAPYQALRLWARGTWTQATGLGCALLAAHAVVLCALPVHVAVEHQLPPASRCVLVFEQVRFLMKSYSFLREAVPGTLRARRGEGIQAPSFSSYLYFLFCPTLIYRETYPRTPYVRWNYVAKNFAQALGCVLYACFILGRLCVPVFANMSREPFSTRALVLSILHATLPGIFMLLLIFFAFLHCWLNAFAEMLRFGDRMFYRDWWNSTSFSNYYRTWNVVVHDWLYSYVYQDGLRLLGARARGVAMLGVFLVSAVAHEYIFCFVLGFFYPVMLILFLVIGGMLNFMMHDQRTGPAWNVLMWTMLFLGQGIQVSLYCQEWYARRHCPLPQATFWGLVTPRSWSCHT
Procedure, shortened: (§2)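 IC50 values are the average of at least two independent determinations.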

[5] = molecular target: T3, Diacylglycerol O-acyltransferase 1 (Homo sapiens, UniProt O75907); assay: Inhibition of human DGAT1
T3 sequence (O75907 whole entry): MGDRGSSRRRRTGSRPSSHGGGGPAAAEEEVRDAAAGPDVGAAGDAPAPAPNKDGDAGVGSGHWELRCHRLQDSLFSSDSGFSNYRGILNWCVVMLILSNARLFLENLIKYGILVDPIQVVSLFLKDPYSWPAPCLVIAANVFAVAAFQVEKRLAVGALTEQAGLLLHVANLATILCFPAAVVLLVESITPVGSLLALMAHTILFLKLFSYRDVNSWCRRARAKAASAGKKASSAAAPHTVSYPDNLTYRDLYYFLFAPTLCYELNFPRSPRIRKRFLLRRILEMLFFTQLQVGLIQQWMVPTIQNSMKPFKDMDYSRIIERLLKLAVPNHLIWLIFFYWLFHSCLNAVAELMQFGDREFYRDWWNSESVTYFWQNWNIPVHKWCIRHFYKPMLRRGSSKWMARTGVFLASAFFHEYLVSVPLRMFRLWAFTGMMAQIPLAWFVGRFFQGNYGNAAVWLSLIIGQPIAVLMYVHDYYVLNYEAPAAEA

[6] = molecular target: T4, Diacylglycerol O-acyltransferase 1 (Mus musculus, UniProt Q9Z2A7); assay: Inhibition of mouse DGAT1; procedure, shortened: as §2
T4 sequence (Q9Z2A7 whole entry): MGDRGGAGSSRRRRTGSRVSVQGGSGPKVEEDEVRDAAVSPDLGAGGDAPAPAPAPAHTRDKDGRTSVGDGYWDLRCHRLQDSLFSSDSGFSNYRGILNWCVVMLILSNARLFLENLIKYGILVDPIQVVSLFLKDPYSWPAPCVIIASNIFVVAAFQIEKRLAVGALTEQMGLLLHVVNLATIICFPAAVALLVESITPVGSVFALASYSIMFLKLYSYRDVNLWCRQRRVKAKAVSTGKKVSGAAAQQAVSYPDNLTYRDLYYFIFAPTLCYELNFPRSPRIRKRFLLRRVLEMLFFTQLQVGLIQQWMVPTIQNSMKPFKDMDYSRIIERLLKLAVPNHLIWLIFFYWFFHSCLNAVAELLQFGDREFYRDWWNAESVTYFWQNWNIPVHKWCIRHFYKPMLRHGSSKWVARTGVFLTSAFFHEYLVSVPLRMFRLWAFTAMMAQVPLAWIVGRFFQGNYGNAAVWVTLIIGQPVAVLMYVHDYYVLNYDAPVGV

[7] = AUC in rat at 10 mg/kg, po; type: ADME, organism-based; parameters: dose 10 mg/kg, route oral; settings: plasma
[8] = Half life in rat at 10 mg/kg, po; type: ADME, organism-based; parameters: dose 10 mg/kg, route oral; settings: in vivo
[9] = Clearance in rat hepatocytes assessed per million cells; type: ADME, cell-based, Hepatocyte; settings: read-out: CLH
[10] = Oral bioavailability in rat at 10 mg/kg; type: ADME, organism-based; settings: in vivo
[11] = Plasma protein binding in rat; type: ADME, cell-free; settings: read-out: PPB (converted)
[12] = Permeability across human Caco2 cells; type: ADME, cell-based; settings: Caco-2, read-out: permeability
[13] = Solubility of the compound; type: physicochemical
[14] = Clearance in human hepatocytes assessed per million cells; type: ADME, cell-based, Hepatocyte; settings: read-out: CLH
[15] = molecular target: T5, CYP1A1 (Homo sapiens, UniProt P04798); assay: Induction of CYP1A1 (unknown origin) at 30 uM; type: ADME; settings: read-out: FC
T5 sequence (P04798 whole entry): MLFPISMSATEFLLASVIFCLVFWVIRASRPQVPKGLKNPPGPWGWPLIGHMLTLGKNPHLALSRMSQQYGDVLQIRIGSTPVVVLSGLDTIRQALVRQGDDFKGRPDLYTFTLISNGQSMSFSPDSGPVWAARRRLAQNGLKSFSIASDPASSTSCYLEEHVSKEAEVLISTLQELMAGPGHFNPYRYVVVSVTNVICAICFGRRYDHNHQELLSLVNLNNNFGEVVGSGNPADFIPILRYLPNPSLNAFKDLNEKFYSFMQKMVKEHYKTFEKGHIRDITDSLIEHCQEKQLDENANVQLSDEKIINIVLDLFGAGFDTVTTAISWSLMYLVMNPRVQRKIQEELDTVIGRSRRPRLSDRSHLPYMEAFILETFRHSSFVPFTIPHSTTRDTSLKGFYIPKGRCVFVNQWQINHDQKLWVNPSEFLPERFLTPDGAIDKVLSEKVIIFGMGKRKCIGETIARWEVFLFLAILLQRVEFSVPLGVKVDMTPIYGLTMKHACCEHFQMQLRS

[16] = Metabolic stability in human plasma assessed as compound recovery at 25 degC after 6 days; type: ADME, cell-free; settings: read-out: Drug recovery
[17] = Solubility of the compound at pH 7; type: physicochemical; settings: buffer
[18] = molecular target: T6, Sterol O-acyltransferase 1 (Homo sapiens, UniProt P35610); assay: Inhibition of human ACAT1; procedure, shortened: as §2
T6 sequence (P35610 whole entry): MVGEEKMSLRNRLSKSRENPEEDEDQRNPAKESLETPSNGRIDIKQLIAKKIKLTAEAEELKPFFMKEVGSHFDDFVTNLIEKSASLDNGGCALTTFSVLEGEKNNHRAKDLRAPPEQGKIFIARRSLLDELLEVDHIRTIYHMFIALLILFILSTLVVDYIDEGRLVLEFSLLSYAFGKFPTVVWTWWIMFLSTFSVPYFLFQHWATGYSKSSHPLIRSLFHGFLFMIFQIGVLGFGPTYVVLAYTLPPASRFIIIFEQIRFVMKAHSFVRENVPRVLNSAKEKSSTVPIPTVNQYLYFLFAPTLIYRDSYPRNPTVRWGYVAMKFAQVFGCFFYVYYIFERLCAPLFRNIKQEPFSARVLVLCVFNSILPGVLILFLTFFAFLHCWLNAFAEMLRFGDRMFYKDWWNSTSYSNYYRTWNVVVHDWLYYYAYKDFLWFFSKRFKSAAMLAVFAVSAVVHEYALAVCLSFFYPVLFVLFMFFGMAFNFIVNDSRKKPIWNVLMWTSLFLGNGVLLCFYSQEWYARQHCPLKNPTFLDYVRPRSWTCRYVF

[19] = test system: Plasma; assay: Metabolic stability in rat plasma at 25 degC; type: ADME, cell-free
[20] = test system: Mus musculus; assay: Reduction of postprandial plasma triglyceride level in C57BL/6J mouse at 3 mg/kg, po administered 15 mins prior to corn oil bolus challenge measured after 2 hrs relative to vehicle-treated control; type: functional; parameters: scale not given: the % may be the effect or the level left; procedure, shortened: as §1
[21] = test system: Plasma; assay: Metabolic stability in mouse plasma at 25 degC; type: ADME, cell-free
[22] = test system: Plasma; assay: Metabolic stability in human plasma at 25 degC; type: ADME, cell-free

IC50 [5] [nM]	IC50 [6] [nM]	AUC [7] [µM·h]	SMILES	Activity [2] [%]	further results
37			O=C(O)C[C@H]1CC[C@H](c2ccc(-c3ccc4c(ccn4C(=O)Nc4ccccc4)c3)cc2)CC1	-45	metabolised at 12 h [1]: 40%; IC50 [3]: > 50000 nM; IC50 [4]: 3000 nM
	3840		O=C(O)C[C@H]1CC[C@H](c2ccc(-c3ccc4oc(Nc5ccccc5)nc4c3)cc2)CC1		
	> 10000		O=C(O)C[C@H]1CC[C@H](c2ccc(-c3ccc4nc(Nc5ccccc5)ncc4c3)cc2)CC1		
	> 5000		O=C(O)C[C@H]1CC[C@H](c2ccc(-c3ccc4nc(C(=O)Nc5ccccc5)[nH]c4c3)cc2)CC1		
	1090		O=C(O)C[C@H]1CC[C@H](c2ccc(-c3ccc4cc(C(=O)Nc5ccccc5)[nH]c4c3)cc2)CC1		
	284	1.3	O=C(O)C[C@H]1CC[C@H](c2ccc(-c3ccc4c(C(=O)Nc5ccccc5)c[nH]c4c3)cc2)CC1	23	
	84	79	O=C(O)C[C@H]1CC[C@H](c2ccc(-c3ccc4c(c3)CCCN4C(=O)Nc3ccccc3)cc2)CC1	-15	
> 10000	1670		O=C(O)C[C@H]1CC[C@H](c2ccc(-c3ccc4c(c3)C(=O)CCN4C(=O)Nc3ccccc3)cc2)CC1		
	4820		O=C(O)C[C@H]1CC[C@H](c2ccc(-c3ccc4c(c3)NCCN4C(=O)Nc3ccccc3)cc2)CC1		
> 10000	> 10000		CN1CCN(C(=O)Nc2ccccc2)c2ccc(-c3ccc([C@H]4CC[C@H](CC(=O)O)CC4)cc3)cc2C1		
	69	17	O=C(O)C[C@H]1CC[C@H](c2ccc(-c3ccc4c(c3)CCN4C(=O)Nc3ccccc3)cc2)CC1	-13	metabolised at 12 h [1]: 20%; half-life [8]: 3 h; hepatocyte CLint [9]: 13 µL/min/1e6 cells; bioavailability [10]: > 90%; fraction unbound [11]: 0.002; Papp [12]: 17 ×10⁻⁶ cm/s; solubility [13]: 50 µM (≈ 22.7 µg/mL); hepatocyte CLint [14]: 3 µL/min/1e6 cells
65	40	58	O=C(O)C[C@H]1CC[C@H](c2ccc(-c3ccc4c(c3)OCCN4C(=O)Nc3ccccc3)cc2)CC1	-52	IC50 [3]: > 10000 nM; half-life [8]: 4 h; hepatocyte CLint [9]: 9 µL/min/1e6 cells; fold induction at 30 µM [15]: 10; fraction unbound [11]: 0.002; Papp [12]: 44.8 ×10⁻⁶ cm/s; IC50 [4]: 9700 nM; solubility [13]: 100 µM (≈ 47.1 µg/mL); remaining at 144 h [16]: 80%; hepatocyte CLint [14]: 11 µL/min/1e6 cells
	8		O=C(O)C[C@H]1CC[C@H](c2ccc(-c3ccc4c(C(=O)Nc5ccccc5)cccc4c3)cc2)CC1	0	solubility [17]: 10 µM (≈ 4.64 µg/mL)
41	23	5	O=C(O)C[C@H]1CC[C@H](c2ccc(-c3ccc4c(C(=O)Nc5ccccc5)ccnc4c3)cc2)CC1	-85	IC50 [18]: 4170 nM; Papp [12]: 54.2 ×10⁻⁶ cm/s; solubility [13]: 50 µM (≈ 23.2 µg/mL)
	23	0.03	CC(C)c1cccc(NC(=O)c2ccnc3cc(-c4ccc([C@H]5CC[C@H](CC(=O)O)CC5)cc4)ccc23)c1		Stability [19]: 12 h; Activity [20]: -76%; Stability [21]: 12 h; Stability [22]: 12 h
	1.4	10	Cc1cc(C(=O)NCCCCCc2ccccc2)c2ccc(-c3ccc([C@H]4CC[C@H](CC(=O)O)CC4)cc3)cc2n1		Activity [20]: -58%
	69	34	Cc1cc(C(=O)Nc2ccccc2)c2ccc(-c3ccc(OCC(C)(C)C(=O)O)nc3)cc2n1		Activity [20]: -91%; IC50 [4]: 1550 nM
122	23		Cc1cc(C(=O)Nc2ccccc2)c2ccc(-c3ccc(OCC(C)(C)C(=O)O)[n+]([O-])c3)cc2n1		Activity [20]: -40%; IC50 [4]: 13300 nM
